RGS4 block: inhibitors of human RGS4 | B-score at 10 µM | AID 463165 | 310,000 compounds, 0.45% hits | HEK293 M3R/RGS4 inducible, Fluo-4 calcium flux; stronger effect = higher value; triggered by carbachol at its EC20 | P49798;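 active = B-score, a plate-corrected calcium signal, over three deviations above library mean, with baseline fluorescence within five deviations of library mean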;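 note: RGS4 expression induced by doxycycline in cells with stable M3 receptor; B-score is computed from the integrated fluorescence ratio over baseline after carbachol; higher B-score means a larger calcium signal and so more RGS4 inhibition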
MrgX1 PAM: human MrgX1 positive allosteric modulation, primary screen | Q96LB2 | B-score at 10 µM | AID 588675 | MrgX1-HEK293, Fluo-4 calcium flux, FDSS; stronger effect = higher value | 310,000 compounds, 0.63% hits;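 active = plate-corrected calcium response at least 3 library SD above typical, normal starting fluorescence, not activating the receptor alone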;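 note: compound read alongside a low EC10 to EC30 dose of BAM8-22 agonist; peak minus trough fluorescence over baseline measured at the second addition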
Target sequence (Q96LB2 whole entry, looked up): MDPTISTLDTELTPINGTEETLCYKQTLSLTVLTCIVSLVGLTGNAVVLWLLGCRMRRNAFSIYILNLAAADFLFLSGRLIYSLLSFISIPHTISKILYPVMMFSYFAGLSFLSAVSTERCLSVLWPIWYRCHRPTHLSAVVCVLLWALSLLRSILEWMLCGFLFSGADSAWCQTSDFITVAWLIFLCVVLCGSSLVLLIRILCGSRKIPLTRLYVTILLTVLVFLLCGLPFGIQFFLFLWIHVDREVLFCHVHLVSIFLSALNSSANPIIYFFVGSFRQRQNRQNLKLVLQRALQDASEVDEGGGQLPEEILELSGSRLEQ
RGS4 act: potentiators or activators of RGS4. HEK293 M3R/inducible RGS4, carbachol calcium flux Fluo4; stronger effect = lower value. B-score at 10 µM. 310,000 compounds, 0.92% hits;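 active = B-score of the integrated calcium signal more than 4 SD below the library mean, with starting fluorescence not abnormally high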;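 note: negative B-score means reduced calcium response which marks RGS4 activation or potentiation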
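Assay system: HEK293 FlpIn-TREx cells, stable M3R, doxycycline-inducible RGS4 / Probe or stimulus: carbachol, ECmax concentration / Times: overnight RGS4 induction, 30 min dye load 37 °C, 20 min compound RT / Signal: kinetic calcium fluorescence imaging with Fluo4-AM dye, 2 µM / Measure: Agonist-evoked peak-minus-minimum fluorescence over baseline, integrated ratio, B score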
MrgX1 agonist: human MrgX1 receptor agonism, primary screen | B-score at 10 µM | Q96LB2 | 310,000 compounds, 0.44% hits | AID 588627 | MrgX1-HEK293 cells, Fluo-4 calcium fluorescence, agonist mode; stronger effect = higher value;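 active = calcium response B-score plate-corrected fluorescence ratio at least 3 library SD, with starting fluorescence B-score inside 5 SD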
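times = overnight plating, then 30 min 37 °C plus 30 min room-temperature dye loading | assay system = stable human MrgX1 HEK293 cell line | input = fifteen thousand cells per well | signal = kinetic calcium dye fluorescence, Fluo-4 NW | dosing = compound delivered in addition one of three | read-out = B-scored fluorescence response ratio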
MrgX1 antag: human MrgX1 receptor antagonism, primary screen | Q96LB2 | MRGX1-HEK293 calcium flux, Fluo-4, BAM8-22 antagonism; stronger effect = lower value | B-score at 10 µM | 310,000 compounds, 1.3% hits | AID 588676;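 active = calcium-response B-score plate-corrected more than 3 library SD below zero, starting fluorescence within 5 deviations, no agonist response on first addition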;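 note: peak minus trough fluorescence over baseline after final BAM8-22 challenge near maximal dose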
Large screens that a line does not name were inactive. Rows were chosen to be rich in hits. Some 3.5% of all compounds tested hit in one or more screens of this group.

COc1ccc(CCNC(=O)c2ccc3c(c2)NC(=O)C(CSCc2cc(C)ccc2C)N3)cc1OC (stereo not given)	MrgX1 agonist 28
CCCCOP(=O)(c1ccc(N(C)C)cc1)C(Nc1ccccc1)c1ccccc1 (stereo not given)	RGS4 act -7.3
CCn1c(C)nc2cc(C(=O)N/N=C/c3ccc(N4CCOCC4)cc3)ccc21	none
CCc1ccc2ncc(S(=O)(=O)c3ccc(C)c(C)c3)c(N3CCCC3)c2c1	none
CCNc1nc(Oc2c(Cl)cccc2Cl)cc(C(F)(F)F)n1	none
COc1ccc(N2CCN(C(=O)c3ccc4c(c3)NC(=O)C(CSCc3cccc(F)c3)N4)CC2)cc1 (stereo not given)	MrgX1 agonist 36
CCc1cccc(NC(=O)C2CCCN2C(=O)Nc2ccc(C)cc2)c1 (stereo not given)	none
CCCC1(c2ccccc2)NC(=O)N(CC(=O)N(C)Cc2c(F)cccc2Cl)C1=O (stereo not given)	none
CCN1CCCC1CNC(=O)CCNC(=O)c1cc(OC)c(OC)c(OC)c1 (stereo not given)	MrgX1 antag -6.5
CCc1cc(=O)oc2cc(OC(C)C(=O)NCC3CCC(C(=O)O)CC3)c(Cl)cc12 (stereo not given)	none
CCOc1cc(/C=C(\C#N)C(=O)Nc2cccc(C(=O)O)c2)ccc1OCc1ccccc1Cl	RGS4 act -8.57
CN1CCCN(C(=O)c2cc(-c3cccc4ccccc34)nc3ccccc23)CC1	MrgX1 agonist 35
COc1ccc(OC)c(-n2c(-c3cccc(C)c3)n[nH]c2=S)c1	none
CCC(=O)Nc1ccccc1C(=O)C(=O)Nc1ccccc1	none
O=C(N/N=C/c1ccccn1)c1[nH]c2ccc([N+](=O)[O-])cc2c1-c1ccccc1	MrgX1 antag -5.1
O=C(c1ccco1)N1CCN(C(c2cccs2)c2nnnn2C2CCCCC2)CC1 (stereo not given)	RGS4 act -7.61
COc1cc([N+](=O)[O-])ccc1NC(=O)CN1CCN(C(=O)c2ccco2)CC1	MrgX1 antag -4.7
Cc1cccc(CN2CCCC(C(=O)Nc3ccc(-c4cscn4)cc3)C2)c1 (stereo not given)	RGS4 act -7.3
C=C(C)C(=O)N1CC2(CC(c3cccc(NC(=O)/C(C)=C\C)c3)=NO2)C[C@H]1C(N)=O (stereo not given in full)	MrgX1 antag -4.8
O=[n+]1cc(-c2ccc(Br)cc2)n([O-])c2c1CCC2	MrgX1 antag -4.6
Cc1noc(C)c1CSCC(=O)N(C)CC(=O)Nc1ccc(Cl)cc1	none
O=C1N/C(=C/c2cccn2-c2ccccc2)C(=O)N1Cc1ccc(F)cc1	none
O=C1N/C(=C/c2ccc(Br)cc2)C(O)=C1C=NCc1ccccc1	none
C1=C(CCNCC2CCCCC2)CCCC1	none
COc1cccc(/C=N/n2c(N)nc3ccccc32)c1OC	none
CN1CCN(CCOc2ccc(-c3ccccc3)cc2)CC1	none
Cc1ccc(/C=c2\sc3n(c2=O)CN(c2ccc(Br)cc2)CN=3)o1	none
COc1cc(/C=N\Nc2nc3ccccc3o2)cc(OC)c1OC	MrgX1 antag -6.6
O=C(O)CCC(NC(=O)C1CCCN1C(=O)OCc1ccccc1)C(=O)O (stereo not given)	MrgX1 antag -6.4
COc1ccccc1CN=Cc1[nH]c2ccc(Br)c(Cl)c2c1O	none
O=C1CCCCC1C(Nc1ccc(Br)cc1)c1ccccc1 (stereo not given)	RGS4 act -7.5
Cc1cc2oc(=O)cc(CN(C)Cc3ccccc3F)c2cc1Cl	RGS4 act -7
Cc1ccc(NC(=O)/C=C/C(=O)O)c([N+](=O)[O-])c1	none
CCN(Cc1ccc(C#CCCO)cc1)CC1CCCN(CCc2cccc(OC)c2)C1 (stereo not given)	RGS4 act -7
CC(C)N=C(N)N=C(N)Nc1ccc(Cl)cc1	none (no result: RGS4 block, RGS4 act)
COc1ccc(OC)c(CNc2ncc(-c3cccc([N+](=O)[O-])c3)n2C)c1	RGS4 act -7
C(#Cc1ccccc1)C[N+]1(CC#Cc2ccccc2)CCCC1	RGS4 act -8.1
Cc1ccc(NC(=O)/C(=C/c2cccc(Br)c2)NC(=O)c2ccco2)cc1	none
COc1cccc2c1OCC(C(=O)Nc1nccs1)=C2	MrgX1 agonist 28

Bioassay records deposited in PubChem by Johns Hopkins Ion Channel Center.
